Compound activity as filed in PubChem BioAssay.
HTR2A ag = mouse Htr2a agonists via beta-arrestin recruitment, primary screen, cell-based, luminescence | activation, % at 7.6 µM | CHO-K1 mHTR2A beta-arrestin complementation; percent of 30 µM serotonin response | 360,000 tested, 0.66% active | 5-hydroxytryptamine receptor 2A (Mus musculus), P35363;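 active = activation above a run cutoff, the mean activation of all tested compounds plus 3 SD, cut at about 14% in these data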;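 note: 0% = plate median of compound wells and 100% = 30 µM serotonin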
Target sequence (P35363 whole entry, looked up): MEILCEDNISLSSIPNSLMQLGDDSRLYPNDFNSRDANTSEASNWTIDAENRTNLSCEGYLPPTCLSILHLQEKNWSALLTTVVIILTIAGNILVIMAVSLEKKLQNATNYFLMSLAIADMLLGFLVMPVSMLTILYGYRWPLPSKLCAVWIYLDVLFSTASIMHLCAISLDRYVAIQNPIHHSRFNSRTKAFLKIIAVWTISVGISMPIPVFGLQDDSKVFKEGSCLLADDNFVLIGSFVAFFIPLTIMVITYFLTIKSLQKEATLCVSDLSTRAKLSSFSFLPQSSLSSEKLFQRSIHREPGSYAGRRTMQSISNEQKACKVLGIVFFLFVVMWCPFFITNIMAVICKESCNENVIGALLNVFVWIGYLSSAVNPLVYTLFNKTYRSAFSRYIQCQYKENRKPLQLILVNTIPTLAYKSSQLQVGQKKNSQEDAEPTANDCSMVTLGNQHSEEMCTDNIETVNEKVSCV
CXCR6 block = CXCR6 receptor inhibitors, primary screen, cell-based, beta-arrestin, luminescence, CHO-K1 PathHunter, 1536-well. C-X-C chemokine receptor type 6 (Homo sapiens), O00574. AID 602244, 2012. inhibition, % at 20 µM. 360,000 tested, 0.36% active; in the data active = inhibition above about 34%, passing the limit was not always enough;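 note: antagonist mode with CXCL16 agonist at 10 nM final; 0% = 10 nM CXCL16 with DMSO and 100% = unstimulated wells without agonist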
CCR6 antagonist = CCR6 receptor antagonists, primary screen, cell-based, CHO-K1, luminescence, beta-arrestin, uHTS; CHO-K1 CCR6 PathHunter beta-arrestin, CCL20-stimulated; C-C chemokine receptor type 6 (Homo sapiens), P51684; 340,000 tested, 0.49% active; inhibition, % at 20 µM;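 active = compounds whose inhibition of the agonist-driven luminescence signal at 20 µM reaches about 50%, limit read from the data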;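 note: cells stimulated with CCL20 at 14 nM final; plate controls were DMSO with CCL20 for no effect and DMSO without agonist for full effect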
APJ antagonist = antagonists of human apelin receptor APJ, primary screen, CHO-K1 cells, beta-arrestin complementation, luminescence; P35414; inhibition, % at 20 µM; 330,000 tested, 0.32% active; AID 2521, 2010;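 active = inhibition above about 40% at 20 µM, limit read from the data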;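 note: cells challenged with 10 nM apelin-13 agonist together with compound; plate controls were apelin-13 plus DMSO wells for no effect and DMSO wells lacking apelin-13 for full effect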
EBI2 antag = EBI2 receptor antagonists, beta-arrestin recruitment, primary screen, cell-based, luminescence, 7a,25-OHC stimulation, uHTS; 360,000 tested, 0.81% active; 7a,25-OHC stimulated; inhibition, % at 5 µM; G-protein coupled receptor 183 (Homo sapiens), P32249; in the data active = inhibition above about 38%;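 note: enzyme fragment complementation signal reports receptor beta-arrestin coupling in cells; 0% = agonist plus DMSO wells and 100% = wells without agonist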
APJ ag = agonists of human apelin receptor APJ, primary screen, CHO-K1 cells, PathHunter beta-arrestin, luminescence; AID 2520, 2010; 330,000 tested, 0.11% active; activation, % at 20 µM; P35414; 0% DMSO wells, 100% apelin;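 active = activation more than six SD over the plate average, tested at 20 µM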;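 note: 0% = DMSO alone and 100% = apelin-13 at 10 nM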
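Assay system – PathHunter CHO-K1 APJ (AGTRL-1) beta-arrestin reporter cells · Compound – one dose, 20 µM compound, 1% DMSO · Timing – compound 90 min 25 °C, reagent 1 h · Measured by – luminescence from split beta-galactosidase complementation, Galacton Star/Emerald II substrate · Measure – beta-arrestin recruitment to APJ as agonist activity, luminescent signal · Benchmarks – DMSO vs Apelin-13 10 nM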
OPRM1 ag = OPRM1 agonists via beta-arrestin recruitment, confirmation, counter-screen for mouse HTR2A agonist project, cell-based, luminescence, single concentration; shares compounds with HTR2A ag; U2OS OPRM1 beta-arrestin PathHunter; DMSO 0%, DAMGO 9.3 µM 100%; activation, % at 9.3 µM; 2,300 tested, 5.3% active;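 active = mean activation above the mean of DMSO-only wells plus 3 SD, cut at about 0.5% in these data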
m5-HT2A ag conf = mouse HTR2A agonists, beta-arrestin recruitment, confirmation, cell-based, luminescence, CHO-K1 PathHunter, triplicate; activation, % at 7.6 µM; 2,300 tested, 19% active; AID 624381, 2012; DMSO 0%, 30 µM serotonin 100%; shares compounds with HTR2A ag;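 active = mean activation across triplicates above the hit threshold derived in the original primary screen, cut at about 15% in these data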
Active calls of the source: *; / = no result shown. An excerpt weighted towards active compounds, which were near 2.1% of everything screened.

SMILES	HTR2A ag	CXCR6 block	CCR6 antagonist	APJ antagonist	EBI2 antag	APJ ag	OPRM1 ag	m5-HT2A ag conf
CC(C)C(OC(=O)CN1C(=O)c2ccccc2C1=O)C(=O)NC1CCCC1 (stereo unspecified)	2.6	5.6	18.4	5.9	-4.9	-3.0	/	/
O=C(NC1CCSC1=O)c1ccc(Oc2ccc(F)cc2)nc1 (stereo unspecified)	-3.2	3.4	1.8	3.2	16.5	-0.3	/	/
CCCCNc1c(-c2cc3ccccc3o2)nc2nc(C)cc(C)n12	17.9*	5.6	/	/	0.3	/	0.8*	5.4
CCOC(=O)c1cnc2c(cnn2C)c1Oc1ccc(OC)cc1	1.6	-4.2	13.0	26.2	3.7	-4.5	/	/
CC(=O)Nc1ccc(Nc2nc(-c3sc(C)nc3C)cs2)cc1	-1.8	-4.1	4.9	-16.7	1.0	5.1	/	/
Cc1onc(-c2ccccc2)c1C(=O)Nc1ccc(NC(=O)c2c(-c3ccccc3)noc2C)cc1	19.1*	-5.4	-1.4	3.6	-0.2	-2.9	-0.4	-3.5
Cc1cccc(NS(=O)(=O)c2ccc(NC(=O)N3CCCCC3)cc2)c1	14.8*	-5.5	5.0	-5.0	-8.1	7.2	-0.3	-4.3
O=[N+]([O-])c1cccc(S(=O)(=O)NCCc2cn3ccccc3n2)c1	15.1*	-7.1	1.9	-3.8	-0.8	-3.8	-0.5	-1.9
O=C(CCC(=O)N1CCN(c2ccccc2F)CC1)c1ccc(Cl)s1	18.6*	5.2	9.4	-2.0	-2.0	-3.2	-0.3	-5.2
CCN1/C(=C2\C(=O)N(c3ccccc3)N=C2C)C=Cc2cc(C)ccc21	1.2	0.0	10.9	7.4	-7.7	-4.5	/	/
CC1(C(=O)NCc2ccccc2)CN(S(C)(=O)=O)CC(=O)N1C1CCN(Cc2ccccc2)CC1 (stereo unspecified)	1.6	/	/	/	-5.4	/	/	/
Cc1ccccc1-n1ncc2c1CC(C)(C)CC2NC(=O)C1=CC(=O)CC(C)(C)O1 (stereo unspecified)	32.2*	3.2	7.3	11.0	3.7	-4.8	-0.8	-3.1
O=C1c2ccccc2C(c2nnnn2-c2ccc3c(c2)OCCO3)N1CCc1c[nH]c2ccccc12 (stereo unspecified)	6.8	-7.6	/	/	23.9	/	/	/
CCOc1ccc(/C=C\c2nc(O)c([N+](=O)[O-])c(=O)[nH]2)cc1OCC	14.6*	-2.2	6.8	21.1	-5.3	-3.9	-0.6	-2.6
O=C(c1cnc2n(c1=O)CCS2)N1CCN(c2ccc(Cl)c(Cl)c2)CC1	19.9*	-4.0	9.5	15.1	-1.1	0.4	-0.6	3.9
O=c1[nH]ccc2c(O)cccc12	16.2*	1.4	7.8	13.3	-6.5	-10.2	0.7*	3.8
CCN(CC)C(=O)CCNS(=O)(=O)c1ccc(C)cc1	15.2*	-6.9	12.0	18.1	-6.3	4.4	-0.5	2.6
Cc1cc(C)n(-c2nnc(C)n2N)n1	18.0*	3.9	-7.8	0.2	-1.2	-2.6	-0.5	-4.5
COC(=O)c1cc2n3ccccc3c(C)c(-c3ccccc3)c-2c1C(=O)OC	18.4*	0.2	28.8	7.8	3.2	-2.0	0.2	0.6
CNc1nc(NCc2ccc(N(C)C)cc2)c2sccc2n1	-6.4	1.9	/	/	-9.2	/	/	/
CC(=O)c1cccc(NC(=O)c2cc(=O)[nH]c3ccc(S(=O)(=O)N4CCOCC4)cc23)c1	-4.4	8.8	12.4	11.0	-3.5	-3.5	/	/
CCOC(=O)Cc1nnc(NC(=O)C(CC)Sc2nncn2C)s1 (stereo unspecified)	14.4*	0.0	0.5	9.7	-5.7	-3.0	-0.7	-3.7
COC(=O)c1c(SCC(=O)Nc2ccc(C)c(C)c2)nc(=O)[nH]c1C	2.4	-8.0	14.7	2.9	-1.3	-5.0	/	/
COc1cccc(C(=O)Nc2nnc(S(=O)(=O)N(C)Cc3ccccc3)s2)c1	22.2*	-1.7	10.3	-8.2	-10.6	-3.1	-0.5	-0.2
Cc1ccc(C)c(N(C(=O)CCC(=O)Nc2cc(C)on2)C(C(=O)NC2CCCC2)c2ccco2)c1 (stereo unspecified)	17.1*	-5.2	2.3	8.3	11.9	-2.2	-0.4	0.5
SMILES	HTR2A ag	CXCR6 block	CCR6 antagonist	APJ antagonist	EBI2 antag	APJ ag	OPRM1 ag	m5-HT2A ag conf
C=CCN(CC=C)Cc1cc(=O)oc2ccc3ccccc3c12	-4.8	8.4	/	/	6.5	/	/	/
CC(C)NC(=O)N(C)C[C@@H]1Oc2c(NC(=O)Nc3ccccc3)cccc2C(=O)N([C@H](C)CO)C[C@H]1C	0.5	-4.7	-2.2	-9.3	-0.9	-2.1	/	/
Cc1ccccc1N1CC(=O)N(c2ccccc2C)CC1=O	11.2	7.2	1.2	-3.9	-2.6	-0.6	/	/
CN(C)c1ccc(C(C(=O)NCc2ccccc2)N(Cc2ccco2)C(=O)c2snc(C(N)=O)c2N)cc1 (stereo unspecified)	16.2*	13.3	9.0	/	-44.2	/	-0.6	3.0
Cc1cc(OCC(=O)Nc2ccncc2)ccc1[N+](=O)[O-]	-2.4	-4.5	-13.9	-45.5	3.8	1.3	/	/
CN(C(=O)CSC1=NCCS1)c1ccccc1	14.7*	6.2	9.5	7.5	-23.4	-2.4	0.9*	0.3
C(=C\c1ccccc1)/CN1CCN(C(c2nnnn2-c2ccc3c(c2)OCCO3)C2CC2)CC1 (stereo unspecified)	14.8*	3.9	/	/	11.4	/	-0.6	51.2*
COc1cc(-c2c(-c3ccsc3)sc3ccccc23)cc(OC)c1OC	0.2	2.9	13.2	10.5	9.8	-2.7	/	/
CCN(CC(=O)NCc1ccc(Cl)cc1)C(=O)CSCC(=O)Nc1ccc(OC)cc1	8.1	-1.8	-2.7	28.2	4.4	5.0	/	/
COc1cc2nc(CN3CCN(C(C)=O)CC3)[nH]c(=O)c2cc1OC	0.0	-3.2	-7.1	8.2	2.8	-1.1	/	/
CCc1noc(C)c1C(=O)N1CCCSC1=Nc1ccccc1Cl	13.1	9.2	2.0	-4.6	12.5	-6.6	/	/
CCOC(=O)c1sc2nc(C)nc(NCc3ccc(Cl)cc3)c2c1C	2.1	0.8	-6.9	3.6	24.2	0.7	/	/
